Measurements from PubChem BioAssay AID623916 (The Scripps Research Institute Molecular Screening Center, 2012).
The source made the active and inactive calls.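 How the source made its calls: active means recipient E. coli survival below 80% of the solvent-only control; inactive means survival at 80% of control or higher.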

Tested on: E. coli V66 viability, colony formation, 1.5 h
Test: recipient strain killing during Hfr crosses – colony formation, single concentration, Hfr recombination, cytotoxicity control for AddAB inhibitor project, late-stage follow-up (AID 623916)
Details: at 100 µM
Summary of the method: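 System: E. coli strain V66 recipients; Buffer or medium: LB broth during compound pre-growth; Compound dosing: single nominal 100 µM compound, present during pre-growth and mating; Times: 1 h compound pre-growth plus 30 min mating, 1.5 h total; Measured by: colony formation on non-selective plates.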

With `C=CCNC(=S)N1CCN(c2ncc3c(=O)c(C(=O)O)cn(CC)c3n2)CC1` the outcome was “inactive”.

For `CCn1cc(C(=O)O)c(=O)c2cc(F)c(N3CCN(C(=S)Nc4cccc(C(F)(F)F)c4)CC3)cc21`, the outcome was “active”.

In the case of `CCn1cc(C(=O)O)c(=O)c2cnc(N3CCN(C(=S)Nc4ccccc4Cl)CC3)nc21`, the outcome is reported as “inactive”.

In the case of `CCn1cc(C(=O)O)c(=O)c2cnc(N3CCN(C(=S)Nc4ccc(Cl)cc4)CC3)nc21`, the outcome is reported as “inactive”.

`CCn1cc(C(=O)O)c(=O)c2cnc(N3CCN(C(=S)Nc4ccc5c(c4)OCO5)CC3)nc21` was tested, and the outcome was “inactive”.

In the case of `O=C(Nc1ncccn1)c1ccc([N+](=O)[O-])o1`, the outcome is reported as “inactive”.

In the case of `N#Cc1c(NC(=O)c2ccco2)sc2c1CCC2`, the outcome is reported as “inactive”.

In the case of `CCn1cc(C(=O)O)c(=O)c2cnc(N3CCN(C(=S)Nc4ccccc4)CC3)nc21`, the outcome is reported as “inactive”.

With `Cc1cccnc1NC(=O)c1ccc([N+](=O)[O-])o1` the outcome was “inactive”.

In the case of `CCn1cc(C(=O)O)c(=O)c2cnc(N3CCN(C(=S)NC(C)c4ccccc4)CC3)nc21` (centres undefined), the outcome is reported as “inactive”.

In the case of `CCn1cc(C(=O)O)c(=O)c2cnc(N3CCN(C(=S)Nc4ccc(F)cc4)CC3)nc21`, the outcome is reported as “inactive”.

`CCn1cc(C(=O)O)c(=O)c2cnc(N3CCN(C(=S)Nc4ccccc4F)CC3)nc21` was tested, and the outcome was “inactive”.

In the case of `N#Cc1c(NC(=O)c2ccc([N+](=O)[O-])o2)sc2c1CCC2`, the outcome is reported as “inactive”.

With `CCn1cc(C(=O)O)c(=O)c2cnc(N3CCN(C(=S)Nc4ccccc4OC)CC3)nc21` the outcome was “inactive”.

`CCn1cc(C(=O)O)c(=O)c2cnc(N3CCN(C(=S)NC4CC5CCC4C5)CC3)nc21` (centres undefined) was tested, and the outcome was “inactive”.

`CCn1cc(C(=O)O)c(=O)c2cnc(N3CCNCC3)nc21` was tested, and the outcome was “inactive”.

With `CC(=O)Nc1ccc2nc(NC(=O)c3ccc([N+](=O)[O-])o3)sc2c1` the outcome was “inactive”.

`CCn1cc(C(=O)O)c(=O)c2cnc(N3CCN(C(=O)Nc4ccccc4)CC3)nc21` was tested, and the outcome was “inactive”.

For `Cc1ccc2nc(/C(C#N)=C\c3ccc([N+](=O)[O-])o3)[nH]c2c1`, the outcome was “inactive”.

In the case of `N#Cc1c(NC(=O)c2cnccn2)sc2c1CCCC2`, the outcome is reported as “inactive”.

With `O=C(Nc1cccc(NC(=O)c2ccccc2Cl)c1)c1ccc([N+](=O)[O-])o1` the outcome was “inactive”.

For `Cc1ccc(C(=O)Nc2sc3c(c2C#N)CCCCC3)o1`, the outcome was “inactive”.

For `CC1(C)Cc2c(sc(NC(=O)c3ccco3)c2C#N)CO1`, the outcome was “inactive”.

With `CCn1cc(C(=O)O)c(=O)c2cnc(N3CCN(C(=S)NC)CC3)nc21` the outcome was “inactive”.

With `CCn1cc(C(=O)O)c(=O)c2cnc(N3CCN(C(=S)Nc4ccccc4C(F)(F)F)CC3)nc21` the outcome was “inactive”.

In the case of `NC(=O)c1ccsc1NC(=O)COC(=O)c1ccc([N+](=O)[O-])o1`, the outcome is reported as “inactive”.

In the case of `CC1CCc2c(sc(NC(=O)c3ccc([N+](=O)[O-])o3)c2N)C1` (centres undefined), the outcome is reported as “inactive”.

With `CCn1cc(C(=O)O)c(=O)c2cnc(N3CCN(C(=S)Nc4ccc5c(c4)OCCO5)CC3)nc21` the outcome was “inactive”.

In the case of `C=CCn1c(Sc2ncc([N+](=O)[O-])s2)n[nH]c1=O`, the outcome is reported as “inactive”.

With `CCn1cc(C(=O)O)c(=O)c2cnc(N3CCN(C(=S)NC(=O)c4ccco4)CC3)nc21` the outcome was “inactive”.

With `N#Cc1c(NC(=O)c2ccccc2)sc2c1CCC2` the outcome was “inactive”.

In the case of `Cc1sc(NC(=O)c2ccc(Br)o2)c(C#N)c1C`, the outcome is reported as “inactive”.

In the case of `N#Cc1c(NC(=O)c2ccc([N+](=O)[O-])o2)sc2c1CCCC2`, the outcome is reported as “inactive”.

For `Nc1c(NC(=O)c2ccc([N+](=O)[O-])o2)sc2c1CCCC2`, the outcome was “inactive”.

`CCn1cc(C(=O)O)c(=O)c2cnc(N3CCN(C(=S)NC(=O)c4ccccc4Cl)CC3)nc21` was tested, and the outcome was “inactive”.

With `O=C(NCc1cccnc1)c1ccc([N+](=O)[O-])o1` the outcome was “inactive”.

`CCn1cc(C(=O)O)c(=O)c2cnc(N3CCN(C(=S)NC(=O)c4cccc(C)c4)CC3)nc21` was tested, and the outcome was “inactive”.

In the case of `O=C(OCC(=O)c1cccs1)c1ccc([N+](=O)[O-])o1`, the outcome is reported as “inactive”.

With `N#Cc1c(NC(=O)c2ccc(-c3ccccc3[N+](=O)[O-])o2)sc2c1CCCC2` the outcome was “inactive”.

`N#Cc1c(NC(=O)c2ccccc2C(=O)O)sc2c1CCCC2` was tested, and the outcome was “inactive”.

In the case of `N#Cc1c(NC(=O)c2cccc(F)c2)sc2c1CCCC2`, the outcome is reported as “inactive”.

For `CCn1cc(C(=O)O)c(=O)c2cnc(N3CCN(C(=S)NCc4ccccc4)CC3)nc21`, the outcome was “inactive”.

`N#Cc1c(NC(=O)C2CC=CCC2C(=O)O)sc2c1CCC2` (centres undefined) was tested, and the outcome was “inactive”.

In the case of `CC1CCc2c(sc(NC(=O)c3ccc([N+](=O)[O-])o3)c2C#N)C1` (centres undefined), the outcome is reported as “inactive”.

For `CCn1cc(C(=O)O)c(=O)c2cnc(N3CCN(C(=S)Nc4cccc(C(F)(F)F)c4)CC3)nc21`, the outcome was “inactive”.

For `CCn1cc(C(=O)O)c(=O)c2cnc(N3CCN(C(=S)NC(=O)c4cccnc4)CC3)nc21`, the outcome was “inactive”.

For `Cc1ccc(C(=O)Nc2sc3c(c2C#N)CCC3)o1`, the outcome was “inactive”.

With `O=C(Nc1ccc(N2CCOCC2)cc1)c1ccc([N+](=O)[O-])o1` the outcome was “inactive”.

In the case of `CCn1cc(C(=O)O)c(=O)c2cnc(N3CCN(C(=S)Nc4ccccc4C)CC3)nc21`, the outcome is reported as “inactive”.
